The record followed here is ChEMBL document CHEMBL1129555, “Arylacetamide-derived fluorescent probes: synthesis, biological evaluation, and direct fluorescent labeling of kappa opioid receptors in mouse microglial cells” (J Med Chem, 1996).

pIC50, pKi: −log10 of the molar value.

The target of test [1] is T1, Kappa-type opioid receptor (Cavia porcellus, UniProt P41144). Description: Inhibitory activity against Opioid receptor kappa 1 in electrically stimulated guinea pig longitudinal ileal muscle (GPI) preparation. The essentials:
(§1)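 Electrically stimulated guinea pig longitudinal ileal muscle or mouse vas deferens preparations, run per earlier work. The read-out is inhibition of twitch, given as IC50 (nM), arithmetic mean ± SEM of at least three experiments.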

The target of test [2] is Kappa-type opioid receptor (Mus musculus, UniProt P33534). Description: Inhibitory activity against Opioid receptor kappa 1 in electrically stimulated mouse vas deferens (MVD) preparation. In a few lines:
as §1

The species entered for test [3] is Cavia porcellus. Description: Percent recovery of twitch height after 30-40 washes with buffer using smooth guinea pig ileal muscle. It counts as functional. As to conditions: Muscle tissue. In a few lines:
(§2)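 After agonist treatment, the electrically stimulated guinea pig ileum or mouse vas deferens was washed 30-40 times with buffer alone. Percent recovery of twitch height was recorded, n = 1.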

The species named for test [4] is Cavia porcellus. The experiment in a line: Percent recovery after treatment with 500 nM of NTX and removal of NTX by 40 washes with buffer using smooth guinea pig ileal muscle. Type of test: functional. Particulars: Muscle tissue. In a few lines: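 Agonist-treated guinea pig ileum was incubated with 500 nM naltrexone for 10 min. NTX was then removed by 40 washes with buffer, and recovery of electrically evoked twitch height was recorded as percent. n = 1.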

The species entered for another test is Mus musculus. The experiment in a line: Percent recovery of twitch height after 30-40 washes with buffer using mouse vas deferens preparation. It counts as functional. In a few lines: as §2
Test [5] addresses T1, Kappa-type opioid receptor. Description: Binding affinity towards Opioid receptor kappa 1 in guinea pig brain. In a few lines: (§3)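 Competition binding against radioligands in guinea pig brain membranes, modified from a published method. κ: 1 nM [³H]U69,593; µ: 2 nM [³H]DAMGO; δ1: 5 nM [³H]DPDPE; δ2: 2 nM [³H]DSLET. Ki values are geometric means of three experiments.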
For the next test, the target named is Mu-type opioid receptor (Cavia porcellus, UniProt P97266). Description: Binding affinity towards Opioid receptor mu 1 in guinea pig brain. In a few lines:
as §3

Sequence of Kappa-type opioid receptor (Mus musculus, UniProt P33534) (P33534 whole entry): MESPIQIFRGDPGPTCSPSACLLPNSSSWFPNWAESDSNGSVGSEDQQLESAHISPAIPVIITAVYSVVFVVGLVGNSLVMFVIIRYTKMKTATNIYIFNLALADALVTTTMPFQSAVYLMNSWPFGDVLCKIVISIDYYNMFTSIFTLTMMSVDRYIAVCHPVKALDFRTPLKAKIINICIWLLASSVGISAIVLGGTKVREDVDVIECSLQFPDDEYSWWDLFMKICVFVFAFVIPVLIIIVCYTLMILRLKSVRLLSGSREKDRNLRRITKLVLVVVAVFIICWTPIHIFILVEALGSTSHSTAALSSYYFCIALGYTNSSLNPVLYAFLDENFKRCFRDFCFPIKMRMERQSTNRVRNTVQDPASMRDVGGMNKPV
T1 sequence (P41144 whole entry): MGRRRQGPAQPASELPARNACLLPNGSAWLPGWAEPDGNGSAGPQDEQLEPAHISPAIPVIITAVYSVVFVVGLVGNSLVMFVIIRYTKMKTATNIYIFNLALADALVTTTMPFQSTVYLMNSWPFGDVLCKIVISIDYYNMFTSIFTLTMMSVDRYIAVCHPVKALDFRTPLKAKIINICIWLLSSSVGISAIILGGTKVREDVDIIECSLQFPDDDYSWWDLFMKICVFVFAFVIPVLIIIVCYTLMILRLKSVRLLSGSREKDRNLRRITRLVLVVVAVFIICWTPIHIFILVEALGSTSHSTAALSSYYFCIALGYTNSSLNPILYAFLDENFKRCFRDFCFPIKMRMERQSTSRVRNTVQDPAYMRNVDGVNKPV
Sequence of Mu-type opioid receptor (P97266 whole entry): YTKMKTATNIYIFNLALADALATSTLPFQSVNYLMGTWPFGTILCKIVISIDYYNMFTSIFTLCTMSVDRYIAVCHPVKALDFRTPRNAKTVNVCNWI

What is called pIC50 is the IC50 on a negative log10 scale, so that one unit is a factor of ten. Regarding `CN(C(=O)Cc1ccc(Cl)c(Cl)c1)C(CN1CCCC1)c1ccc(NC(=O)CNC(=O)CNC(=O)CNC(=O)C/N=C(S)\N=C2/C=CC(=C3c4ccc(O)cc4Oc4cc(O)ccc43)C(C(=O)O)=C2)cc1` (centres undefined), the negative logarithm of the IC50 (pIC50) is 6.78 in test [1] and 6.38 in test [2].
On to `CN(C(=O)Cc1ccc(Cl)c(Cl)c1)C(CN1CCCC1)c1ccc(NC(=O)CNC(=O)C/N=C(S)\N=C2/C=CC(=C3c4ccc(O)cc4Oc4cc(O)ccc43)C(C(=O)O)=C2)cc1` (centres undefined), for which the results for the pIC50 in test [1] and in test [2] were 7.32 and 6.77, respectively.
As to `CN(C(=O)Cc1ccc(Cl)c(Cl)c1)[C@H](CN1CCCC1)c1ccccc1`, the figures for the Recovery in the test listed under Cavia porcellus [3] and in the test filed under Cavia porcellus [4] were 20% and 32%, respectively.
Turning to `CN(C(=O)Cc1ccc(Cl)c(Cl)c1)[C@H](CN1CCCC1)c1cccc(N/C(S)=N/c2ccc(-c3c4ccc(=O)cc-4oc4cc(O)ccc34)c(C(=O)O)c2)c1`, the Recovery in the test listed under Mus musculus amounted to 100%; in the test listed under Cavia porcellus [3], 21%; in the test filed under Cavia porcellus [4], 61%.
`CN(C(=O)Cc1ccc(Cl)c(Cl)c1)C(CN1CCCC1)c1ccc(N/C(S)=N/c2ccc(-c3c4ccc(=O)cc-4oc4cc(O)ccc34)c(C(=O)O)c2)cc1` (centres undefined): the negative logarithm of the IC50 (pIC50) in test [1] is 8.28; in test [2], 7.90.
On to `CN(C(=O)Cc1ccc(Cl)c(Cl)c1)[C@H](CN1CCCC1)c1cccc(NC(=O)CNC(=O)C/N=C(S)/N=C2\C=CC(=C3c4ccc(O)cc4Oc4cc(O)ccc43)C(C(=O)O)=C2)c1`, for which the results for the Recovery in the test filed under Mus musculus, in the test listed under Cavia porcellus [3] and in the test listed under Cavia porcellus [4] were 100%, 34% and 37%, respectively. In addition, the pIC50 in test [1] is 8.92; in test [2] it was 8.82.
A word on the pKi: it is −log10 of the Ki, conventionally taken in molar units. The low end stands for a large Ki, the high end for a small Ki. Turning to `CN(C(=O)Cc1ccc(Cl)c(Cl)c1)[C@H](CN1CCCC1)c1cccc(NC(=O)C/N=C(S)/N=C2\C=CC(=C3c4ccc(O)cc4Oc4cc(O)ccc43)C(C(=O)O)=C2)c1`, the results for the pKi (in test [5]; on Mu-type opioid receptor) were 9.51 and 6.54, respectively. Besides, the Recovery is 79% in the test listed under Mus musculus, 39% in the test filed under Cavia porcellus [3] and 97% in the test filed under Cavia porcellus [4]. For the same compound, the pIC50 in test [1] was 9.77; in test [2], 8.92.
`CN(C(=O)Cc1ccc(Cl)c(Cl)c1)[C@H](CN1CCCC1)c1cccc(NC(=O)CNC(=O)CNC(=O)CNC(=O)C/N=C(S)/N=C2\C=CC(=C3c4ccc(O)cc4Oc4cc(O)ccc43)C(C(=O)O)=C2)c1`: the figures for the negative logarithm of the Ki (pKi) (in test [5]; at Mu-type opioid receptor) were 9.04 and 6.20, respectively. For the same compound, the Recovery in the test filed under Mus musculus is 100%; in the test filed under Cavia porcellus [3], 44%; in the test listed under Cavia porcellus [4], 131%. Also, the pIC50 in test [1] was 9.82; in test [2], 8.19.
Regarding `CN(C(=O)Cc1ccc(Cl)c(Cl)c1)C(CN1CCCC1)c1ccc(NC(=O)C/N=C(S)/N=C2\C=CC(=C3c4ccc(O)cc4Oc4cc(O)ccc43)C(C(=O)O)=C2)cc1` (centres undefined), the negative-log IC50 (pIC50) in test [1] was 7.21; in test [2], 6.99.
As to `CN(C(=O)Cc1ccc(Cl)c(Cl)c1)[C@H](CN1CCCC1)c1cccc(NC(=S)Nc2ccc(-c3c4ccc(=O)cc-4oc4cc(O)ccc34)c(C(=O)O)c2)c1`, the negative-log IC50 (pIC50) was 9.43 in test [1] and 8.92 in test [2].
